# NF-kB neuron act – activators of NF-kB expression in neurons, primary screen, cell-based, HTS | human neuronal cells, NF-kB reporter expression; hits give high values | 1.6% of 190,000 active | fold change at 12.5 µM | AID 1239, 2008; in the data active = fold change above about 3.3
# APP 5'UTR act – activators of APP 5'UTR luciferase reporter, primary screen, SH-SY5Y cells; AID 1276, 2008; 1% of 190,000 active; SH-SY5Y APP 5'UTR luciferase reporter, luminescence; zero percent = DMSO vehicle wells; activation, % at 2 µM;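 active = activation above a set limit, based on mean plus 3 SD of controls, cut at about 140% in these data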
# STAT1 blocker – STAT1 signaling inhibitors, primary screen, cell-based, HTS, luciferase reporter; NIH 3T3 STAT1-luciferase reporter, IFN-gamma, luminescence; inhibition, % at 5.5 µM; 0.35% of 200,000 active;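 active = inhibition above a set limit, the mean inhibition across all tested compounds plus 3 SD, cut at about 34% in these data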;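 also: 0% = IFN-gamma with DMSO and 100% = IFN-gamma with 300 µM nifuroxazide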
# STAT1 act – STAT1 signaling activators, primary screen, cell-based, HTS, luciferase reporter; NIH 3T3 STAT1-luciferase reporter, IFN-gamma, luminescence; 100% = IFN-gamma alone, no compound; activation (% of control), % at 5.5 µM; 2.6% of 200,000 active; AID 932, 2007;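 active = activation above the screen-wide mean activation plus 3 SD, cut at about 130% in these data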;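 also: raw ratio to IFN-gamma control signal so 100% means no change and 0% no light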
# STAT3 inh – IL-6 driven STAT3 reporter inhibitors, primary screen, U3A cells, luciferase, luminescence, MLSCN library | 0.89% of 190,000 active | inhibition, % at 5.5 µM | IL-6 STAT3-luciferase reporter; host cell line lacks STAT1;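 active = inhibition above the mean inhibition across all screened compounds plus 3 SD, cut at about 44% in these data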;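 also: 0% = DMSO only wells and 100% = 100 µM nifuroxazide control wells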
# STAT3 activator – IL-6 driven STAT3 reporter potentiators, primary screen, U3A cells, luciferase, luminescence, MLSCN library. IL-6 STAT3-luciferase reporter; 100% = signal with IL-6 EC80 alone. activation (% of control), % at 5.6 µM. 0.91% of 190,000 active. AID 871, 2007;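 active = activation above the screen-wide mean of compound activation plus 3 SD, cut at about 130% in these data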;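 also: 0% = background luminescence of wells with medium and substrate only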
#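 Material: human STAT1-deficient U3A cells with stable STAT3-luciferase reporter / Probe or stimulus: IL-6 stimulus at 33 ng/mL final / Schedule: 1 h compound pre-exposure, 6 h IL-6 stimulation, 37 °C / Technique: luminescence / Read-out basis: percent of IL-6-only median luminescence / Control set: IL-6-only high control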
# STAT1 act conf – STAT1 signaling activators, confirmation, cell-based, HTS, luciferase reporter | shares compounds with STAT1 act | NIH 3T3 STAT1-luciferase reporter, IFN-gamma potentiation, luminescence; 100% = IFN-gamma EC80 alone, no compound | activation (% of control), % at 5.7 µM | 97% of 1,200 active | AID 1262, 2008;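 active = activation above a set limit carried over from the earlier primary STAT1 screen, cut at about 140% in these data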;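 also: simple ratio to median IFN-gamma plus DMSO wells so 0% means no light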
# NFkB act – NF-kB reporter activators, TNF-alpha stimulated, counter-screen for STAT1 activator project, cell-based, HEK293T, luciferase luminescence; 100% = TNF-alpha with vehicle only; activation (% of control), % at 5.7 µM; shares compounds with STAT1 act; AID 1306, 2008; 43% of 1,200 active;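 active = activation above the mean of solvent-only control wells plus 3 SD, set per campaign, cut at about 130% in these data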;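 also: TNF-alpha given at a submaximal dose yielding about 80% of full reporter signal; values are well signal over median control so 100% means no change and 0% no light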
# STAT3 act 2 – STAT3 reporter activation by STAT1 hits, confirmation, counter-screen for STAT1 activator project, U3A cells, luciferase, luminescence; activation (% of control), % at 5.7 µM; 46% of 1,200 active; IL-6; cells lack STAT1; 100 = IL-6 alone, no compound effect; shares compounds with STAT1 act;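 active = activation above the solvent-only control well mean plus 3 SD, set per plate batch, cut at about 110% in these data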;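 also: 0% = no luminescence and 100% = median IL-6 plus DMSO wells; higher means more STAT3 reporter activation so hits are non-selective activators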
# * = called active by the depositor; . = not tested or not shown. Hits are enriched below; roughly 5.1% of the tested compounds scored in any of these assays.
SMILES,NF-kB neuron act,APP 5'UTR act,STAT1 blocker,STAT1 act,STAT3 inh,STAT3 activator,STAT1 act conf,NFkB act,STAT3 act 2
Cc1ccc2nc3sc(C(=O)Nc4c(C)[nH]c(=O)[nH]c4=O)c(N)c3cc2c1,0.73,16,7,94,5,95,.,.,.
Cc1ccc(NC(=O)c2ccccn2)c(Br)c1,6.9*,153*,-61,152*,14,92,200*,126,110
O=C1c2ccccc2NC2(CCCC2)N1O,0.99,11,3,97,2,105,.,.,.
C/C=C/c1ccc(OCCCCOc2ccccc2F)c(OC)c1,0.97,10,-6,105,-5,103,.,.,.
CCn1c(C)cc(/C=C2/NC(=O)N(c3ccccc3)C2=O)c1C,0.95,89,-78,168*,0,101,187*,139*,103
CC(=O)Nc1nc(NC(=O)/C=C/c2ccccc2)n(-c2ccccc2)n1,0.61,-11,9,92,8,95,.,.,.
CC(=O)c1c(C)nc(-c2ccc(Cl)cc2)nc1N,1.1,116,-62,152*,-31,130,175*,140*,146*
Cn1ccsc1=NC(=O)c1ccc(Cl)cc1,2.7,113,-65,156*,-20,121,166*,130,118*
O=C(Nc1ccc2oc(-c3ccccc3)nc2c1)c1ccco1,5.1*,178*,-77,168*,-4,106,202*,134*,107
Cc1ccc(S(=O)(=O)NCc2ccco2)c(C)c1C,1.4,3,0,100,12,97,.,.,.
Nc1cc([N+](=O)[O-])ccc1O,1.1,10,3,97,12,90,.,.,.
O=C(Cc1ccc(F)cc1)N/N=C/c1ccncc1,1.2,-22,3,98,1,102,.,.,.
COc1cccc(N2CCN(C(=O)/C=C/c3ccco3)CC2)c1,1.1,-12,-2,102,-4,103,.,.,.
Cc1ccccc1OCC(=O)Nc1ccc2c(c1)OCO2,1.7,27,-11,110,13,91,.,.,.
CC(=O)Nc1nc2ccc(-c3nc4ccccc4o3)cc2s1,5.5*,41,-73,167*,12,93,200*,135*,115*
Oc1[nH]c2ccccc2c1C=Nc1ccc2c(c1)OCCO2,4.4*,183*,-85,187*,37,70,346*,137*,106
COc1ccc(N=Cc2sc(O)c3ccccc23)cc1,13*,214*,-82,173*,-1,103,331*,154*,104
Cc1cc(C(=O)CN2C(=O)c3ccccc3C2=O)c(C)n1Cc1cccs1,0.94,94,-66,161*,19,86,193*,107,110
Cc1ccc(-c2csc(NC(=O)c3ccc(C)o3)n2)cc1,1.1,13,4,96,8,94,.,.,.
COc1ccc(Cl)cc1NC(=O)CN1CCc2ccccc21,1,10,-2,101,-5,116,.,.,.
CC(C)CC(O)C1CCN(C(=O)CCc2nnc(-c3ccccc3)o2)CC1 (stereo unspecified),1.2,10,1,98,3,100,.,.,.

# Compound activity (PubChem BioAssay)
